NF-kB neuron act: activators of NF-kB expression in neurons, primary screen, cell-based, HTS. fold change at 12.5 µM. human neuronal cells, NF-kB reporter expression; hits give high values. actives 1.6% (n = 190,000); in the data active means fold change above about 3.3
STAT3 act: IL-6 driven STAT3 reporter potentiators, primary screen, U3A cells, luciferase, luminescence, MLSCN library; IL-6 STAT3-luciferase reporter; 100% = signal with IL-6 EC80 alone; activation (% of control), % at 5.6 µM; actives 0.91% (n = 190,000);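 active means activation above the screen-wide mean of compound activation plus 3 SD, cut at about 130% in these data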
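Test system: Human STAT1-deficient U3A cells with stable STAT3-luciferase reporter | Also added: Interleukin-6, 33 ng/mL | Timing: Compound pre-incubation 1 h before IL-6, then 6 h stimulation at 37 °C | Technique: Luciferase reporter luminescence | Read-out: Percent of IL-6-only median luminescence | Benchmarks: IL-6-only wells as 100% reference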
STAT1 inh: STAT1 signaling inhibitors, primary screen, cell-based, HTS, luciferase reporter. NIH 3T3 STAT1-luciferase reporter, IFN-gamma, luminescence. inhibition, % at 5.5 µM. actives 0.35% (n = 200,000). AID 920, 2007;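 active means inhibition above a set limit, the mean inhibition across all tested compounds plus 3 SD, cut at about 34% in these data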
STAT3 inh-1: IL-6 driven STAT3 reporter inhibitors, primary screen, U3A cells, luciferase, luminescence, MLSCN library | actives 0.89% (n = 190,000) | IL-6 STAT3-luciferase reporter; host cell line lacks STAT1 | inhibition, % at 5.5 µM | AID 862, 2007;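 active means inhibition above the mean inhibition across all screened compounds plus 3 SD, cut at about 44% in these data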
STAT1 activator: STAT1 signaling activators, primary screen, cell-based, HTS, luciferase reporter. AID 932, 2007. NIH 3T3 STAT1-luciferase reporter, IFN-gamma, luminescence; 100% = IFN-gamma alone, no compound. actives 2.6% (n = 200,000). activation (% of control), % at 5.5 µM;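 active means activation above the screen-wide mean activation plus 3 SD, cut at about 130% in these data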
APP 5'UTR act: activators of APP 5'UTR luciferase reporter, primary screen, SH-SY5Y cells; activation, % at 2 µM; AID 1276, 2008; actives 1% (n = 190,000); SH-SY5Y APP 5'UTR luciferase reporter, luminescence; zero percent = DMSO vehicle wells;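 active means activation above a set limit, based on mean plus 3 SD of controls, cut at about 140% in these data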
STAT3 inh-2: STAT3 reporter inhibitors, retest of hits, confirmation, U3A cells, luciferase, luminescence. shares compounds with STAT3 inh-1. IL-6 STAT3 luciferase reporter; cell line lacks STAT1. inhibition, % at 5.7 µM. actives 45% (n = 1,200). AID 1265, 2008;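 active means inhibition above the hit cutoff computed for the primary STAT3 screen, cut at about 44% in these data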
NFkB inh STAT3ct: NF-kB reporter inhibitors in human cells, confirmation, counter-screen for STAT3 inhibitor project, cell-based, HEK293T, luciferase, TNF-alpha stimulus. shares compounds with STAT3 inh-1. AID 1308, 2008. inhibition, % at 5.7 µM. actives 36% (n = 1,200). TNF-alpha induced;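 active means inhibition above the mean of solvent-only control wells plus 3 SD, cutoff set per campaign, cut at about 13% in these data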
STAT1 inh STAT3c: STAT1 reporter inhibitors, IFN-gamma induced, confirmation, counter-screen for STAT3 inhibitor project, cell-based, NIH 3T3, luciferase luminescence. NIH 3T3 STAT1-luciferase reporter. actives 27% (n = 1,200). shares compounds with STAT3 inh-1. inhibition, % at 5.7 µM;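 active means inhibition above the mean plus 3 SD of solvent-only control wells, limit set per screening run, cut at about 16% in these data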
Each line names hits and unclear results; the compound was inactive in the other large screens (follow-up assays come after a bar, where shown). An excerpt weighted towards active compounds, which were near 5.1% of everything screened.

COc1ccc(C(=O)N2CCN(c3ccc([N+](=O)[O-])c(NCCc4ccc(OC)c(OC)c4)c3)CC2)cc1	STAT3 inh-1 69.7 | STAT3 inh-2 86.6 | NFkB inh STAT3ct 42.1 | STAT1 inh STAT3c 29.3
O=C(c1ccc(Cl)cc1)N1CCCCC(Sc2nnc(-c3ccc4c(c3)OCO4)o2)C1=O (stereo not drawn)	STAT3 inh-1 98.3 | STAT3 inh-2 85.1 | NFkB inh STAT3ct 69.7 | STAT1 inh STAT3c 39.6
Cc1c(C(C)C)c(=O)n(-c2ccc(S(=O)(=O)NC3CCCCC3)cc2)n1C	STAT3 inh-1 52.9 | STAT3 inh-2 58.8 | NFkB inh STAT3ct 14.2 | STAT1 inh STAT3c 21.1
O=C(CCl)Nc1cccc(-c2cnc3ccccc3n2)c1	none (no result: APP 5'UTR act)
O=C(Nc1ccc(N2CCOCC2)cc1)c1cn2ccccc2n1	STAT3 inh-1 76.4 | STAT3 inh-2 inactive | NFkB inh STAT3ct inactive | STAT1 inh STAT3c inactive
CC(=O)Nc1ccc(S(=O)(=O)Oc2ccc(N3C(=O)C4CCCCC4C3=O)cc2)cc1 (stereo not drawn)	STAT3 inh-1 73 | STAT3 inh-2 61 | NFkB inh STAT3ct 20 | STAT1 inh STAT3c 19
Cc1c(C(=O)Nc2ccncc2)sc2nc(-c3ccccc3)cn12	none
Cc1ccc(-c2nc3cc(C)ccc3o2)cc1	STAT3 inh-1 83.8, APP 5'UTR act 174.6 | STAT3 inh-2 inactive | NFkB inh STAT3ct 40.0 | STAT1 inh STAT3c inactive
CC(=O)Nc1ccccc1OCc1nnc(-c2ccc(Cl)cc2)o1	none
CNC(=S)N1CCC(n2cnc3ccccc32)CC1	none
Cn1nc(CC(=O)Nc2ccc(N3CCN(C(=O)OC(C)(C)C)CC3)cc2)c2ccccc2c1=O	STAT3 inh-1 80 | STAT3 inh-2 83 | NFkB inh STAT3ct 32 | STAT1 inh STAT3c 22
CCn1cc([N+](=O)[O-])c(C(=O)Nc2nc(-c3ccc(C)cc3)c(C)s2)n1	STAT3 inh-1 55.6 | STAT3 inh-2 inactive | NFkB inh STAT3ct inactive | STAT1 inh STAT3c inactive
Cc1ccc(-c2nc(C=Nc3ccccc3)c(O)o2)cc1	none
O=[N+]([O-])c1ccccc1S(=O)(=O)N1CCN(CC2CC=CCC2)CC1 (stereo not drawn)	none
COc1ccc(C(=O)Nn2c(SCC(=O)NCc3ccco3)nc3ccccc3c2=O)cc1	STAT3 inh-1 66.7 | STAT3 inh-2 inactive | NFkB inh STAT3ct 23.7 | STAT1 inh STAT3c inactive
O=C1CC(c2ccc3c(c2)OCO3)Sc2nc3ccccc3n21 (stereo not drawn)	STAT3 inh-1 52.5 | STAT3 inh-2 inactive | NFkB inh STAT3ct inactive | STAT1 inh STAT3c inactive
N#Cc1cc2c(nc1SC1CC(=O)N(c3ccccc3)C1=O)CCC2 (stereo not drawn)	STAT3 inh-1 63.9 | STAT3 inh-2 inactive | NFkB inh STAT3ct 40.8 | STAT1 inh STAT3c inactive
COc1ccccc1/C=C/C(=O)Nc1cccc(C(C)=O)c1	none
c1ccc2c(c1)OCC(CNc1ncnc3sccc13)O2 (stereo not drawn)	STAT3 inh-1 84.1 | STAT3 inh-2 86.9 | NFkB inh STAT3ct 32.3 | STAT1 inh STAT3c 19.8
Cc1cc2c(cc1C)NC(c1nc3ccccc3[nH]1)C1=C(CC(C)(C)CC1=O)N2 (stereo not drawn)	none
COc1ccc(-c2noc(CCC(=O)NCCN3CCN(c4ccccc4F)CC3)n2)cc1	none
Cc1ccccc1OCc1nc(-c2ccc(Br)o2)no1	none
CCN(CC)S(=O)(=O)c1ccc(NC(=O)c2ccccc2N(C)S(C)(=O)=O)cc1	none
COc1ccc(OCC(=O)Nc2nccs2)cc1	NF-kB neuron act 3.91, STAT3 inh-1 68.6 | STAT3 inh-2 inactive | NFkB inh STAT3ct inactive | STAT1 inh STAT3c inactive
O=C1C2CCCN2C(=S)N1Cc1ccccc1 (stereo not drawn)	none
Cc1cc(C(=O)CSc2nc3ccccc3c(=O)n2C)c(C)n1Cc1ccc2c(c1)OCO2	STAT3 inh-1 58 | STAT3 inh-2 76 | NFkB inh STAT3ct 28 | STAT1 inh STAT3c 25
Cc1ccc(C)c(N=Nc2ccc(O)c3ncccc23)c1	STAT3 inh-1 46.0 | STAT3 inh-2 inactive | NFkB inh STAT3ct inactive | STAT1 inh STAT3c inactive
Clc1ccc(-c2cn3nc4c(nc3n2)CCCC4)cc1	STAT3 inh-1 51, APP 5'UTR act 191 | STAT3 inh-2 inactive | NFkB inh STAT3ct inactive | STAT1 inh STAT3c inactive
CCCc1ccc(-c2cc(C(=O)N/N=C/c3ccc([N+](=O)[O-])o3)c3ccccc3n2)cc1	STAT3 inh-1 47.7 | STAT3 inh-2 inactive | NFkB inh STAT3ct inactive | STAT1 inh STAT3c inactive
CCSc1ccccc1C(=O)n1nnc2ccccc21	none
C=CCn1c(C)cc(C(=O)CSc2nc3ccccc3[nH]2)c1C	STAT3 inh-1 98.7 | STAT3 inh-2 61.0 | NFkB inh STAT3ct 14.6 | STAT1 inh STAT3c inactive
COc1cc(OC)cc(C(=O)Nc2ccc(-c3nc4ccccc4o3)cc2)c1	STAT3 inh-1 46.3 | STAT3 inh-2 44.5 | NFkB inh STAT3ct inactive | STAT1 inh STAT3c inactive
O=C(/C=C/c1ccc(Cl)cc1)Nc1nccs1	NF-kB neuron act 8.47, STAT3 inh-1 43.6, APP 5'UTR act 183.9 | STAT3 inh-2 inactive | NFkB inh STAT3ct inactive | STAT1 inh STAT3c inactive
O=C(Nc1cc(S(=O)(=O)N2CCCCC2)ccc1Cl)c1ccccc1NS(=O)(=O)c1ccc(F)cc1	STAT3 inh-1 51 | STAT3 inh-2 inactive | NFkB inh STAT3ct 18 | STAT1 inh STAT3c 29
COc1cc(NC(=O)Cc2nn(C)c(=O)c3ccccc23)cc(OC)c1	STAT3 inh-1 48 | STAT3 inh-2 inactive | NFkB inh STAT3ct inactive | STAT1 inh STAT3c 17
O=C(O)C(O)Cc1c[nH]c2ccccc12 (stereo not drawn)	none
c1ccc(CCNc2ncnc3ccccc23)cc1	STAT3 inh-1 90 | STAT3 inh-2 83 | NFkB inh STAT3ct 23 | STAT1 inh STAT3c inactive
O=C(O)c1sccc1OCc1ccccc1	none
Cn1nc(CC(=O)NCc2ccc(F)cc2)c2ccccc2c1=O	none
Cc1ccccc1C1=NC(C(F)(F)F)(C(F)(F)F)c2c(n(C)c(=O)n(C)c2=O)N1	none
CCCc1cc(C(=O)Nc2cccnc2Cl)no1	none

Compound activity: PubChem BioAssay, several laboratories
